Results on 3 compounds are retold here after ChEMBL document CHEMBL3425464, “HM30181 Derivatives as Novel Potent and Selective Inhibitors of the Breast Cancer Resistance Protein (BCRP/ABCG2)” (J Med Chem, 2015).

The nature of data set [1]: Intrinsic cytotoxicity against wild type MDCK2 cells assessed as reduction in cell viability after 72 hrs by MTT assay. To be noted: dog. The class given is cell-based, Canis lupus familiaris, MDCK-II. The gist of the method:
(§1)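 Cells are seeded at 3000/well and allowed to attach for 6 h at 37 °C, 5% CO2. They are then exposed to compound in medium, up to 100 μM final (DMSO ≤1.0%), for 72 h. Controls are medium alone (negative) and 10% DMSO (positive). MTT is added for 1 h, formazan is dissolved in DMSO, and absorbance is read at 570 nm minus 690 nm. Viability is expressed as % of the negative control, and GI50 comes from a variable-slope sigmoidal fit. n = 3, each in quadruplicate.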
Background: Tetrazolium assays rely on reduction of a dye to a coloured formazan, in cell work by metabolically active cells.

Data set [2] concerns the target T1, Broad substrate specificity ATP-binding cassette transporter ABCG2 (Homo sapiens, UniProt Q9UNQ0).
T1 sequence (Q9UNQ0 whole entry): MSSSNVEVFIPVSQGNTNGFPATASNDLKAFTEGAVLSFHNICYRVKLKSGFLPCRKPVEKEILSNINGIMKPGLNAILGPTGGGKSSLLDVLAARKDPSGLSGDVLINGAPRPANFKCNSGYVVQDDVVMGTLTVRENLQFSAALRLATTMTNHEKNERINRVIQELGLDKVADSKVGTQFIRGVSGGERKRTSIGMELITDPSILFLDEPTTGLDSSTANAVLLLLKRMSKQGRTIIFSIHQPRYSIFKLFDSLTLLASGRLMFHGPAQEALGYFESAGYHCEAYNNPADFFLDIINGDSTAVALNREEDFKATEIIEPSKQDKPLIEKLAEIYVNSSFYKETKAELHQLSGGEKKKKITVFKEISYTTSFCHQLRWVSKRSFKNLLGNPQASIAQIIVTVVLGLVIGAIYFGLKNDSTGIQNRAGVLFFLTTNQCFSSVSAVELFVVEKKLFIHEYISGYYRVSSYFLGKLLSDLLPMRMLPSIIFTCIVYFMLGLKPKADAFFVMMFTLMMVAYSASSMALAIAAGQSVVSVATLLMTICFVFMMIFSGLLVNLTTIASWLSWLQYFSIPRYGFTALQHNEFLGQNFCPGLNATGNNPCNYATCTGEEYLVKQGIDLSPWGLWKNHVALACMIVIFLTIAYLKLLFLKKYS
As to the kind of experiment: Inhibition of human BCRP expressed in MDCK2 cells assessed as reversal of multidrug resistance by measuring increase in SN-38-induced cytotoxicity at 5 uM after 72 hrs by MTT assay. The following applies: mdck-ii. It is filed as cell-based. The gist of the method:
(§2)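 MDCK II BCRP cells are seeded at 3000/well and allowed to attach for 6 h at 37 °C, 5% CO2. They are then exposed to SN-38 (up to 100 μM) alone or together with 3 μM or 5 μM modulator for 72 h. MDCK II wild-type cells given SN-38 serve as the comparison. MTT is added for 1 h, formazan is dissolved in DMSO, and absorbance is read at 570 nm with 690 nm background.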

The target in data set [3] is Multidrug resistance-associated protein 1 (Homo sapiens, UniProt P33527). Put plainly: Inhibition of MRP1 in human H69AR cells at 10 uM pre-incubated for 30 mins followed by calcein AM addition and further incubated for 60 mins by calcein AM assay. The following applies: 1 h.
The next data set has as its target ABCB1 (P-gp) (Homo sapiens, UniProt P08183). Put plainly: Inhibition of ABCB1 in human A2780adr cells at 10 uM pre-incubated for 30 mins followed by calcein AM addition and further incubated for 60 mins by calcein AM assay. The class given is cell-based, A2780 ADR. To be noted: probe calcein AM.
The nature of data set [4]: Ratio of GI50 for wild type MDCK2 cells by MTT assay to IC50 for GFP-tagged human BCRP expressed in MDCK2 cells by Hoechst 33342 accumulation assay. Details: species or system MDCK-II; call rule not given here. In outline:
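Ratio of two values. […] Read at 570/690 nm as % of medium control; n = 3, each in quadruplicate. IC50 came from Hoechst 33342 accumulation in MDCK II BCRP-GFP cells: 2 h at 37 °C, steady-state fluorescence, four-parameter fit.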

Data set [5] in a line: Intrinsic cytotoxicity against BCRP expressing MDCK2 cells assessed as reduction in cell viability after 72 hrs by MTT assay. The class given is ADME, cell-based, Canis lupus familiaris, MDCK-II. To be noted: dog. In outline: as §1
Data set [6] concerns the target T1, Broad substrate specificity ATP-binding cassette transporter ABCG2. As to the kind of experiment: Inhibition of GFP-tagged human BCRP expressed in MDCK2 cells pre-incubated for 30 mins followed by Hoechst 33342 addition and further incubated for 120 mins by Hoechst 33342 accumulation assay. It is filed as cell-based, MDCK-II. The gist of the method:
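MDCK II cells stably carrying human BCRP cDNA C-terminally fused to GFP are washed in KHB, pH 7.4. About 30,000 cells/well are preincubated 30 min at 37 °C with compound up to 10 μM (DMSO ≤0.1%, methanol ≤5% for poorly soluble compounds). Hoechst 33342 is added from a 10 μM solution, and fluorescence (ex 355/em 460) is read every 60 s for 120 min. The steady-state mean (100–109 min) is fitted to a four-parameter logistic curve.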

The nature of data set [7]: Solubility in DMSO. It is filed as physicochemical.
Data set [8] can be described thus: Solubility in water. The following applies: buffer. It is filed as physicochemical.
For data set [9], the target named is T2, BCRP (ABCG2) (Homo sapiens, UniProt Q9UNQ0).
T2 sequence (Q9UNQ0 whole entry): T1 sequence (Q9UNQ0 whole entry)
Put plainly: Potency index, ratio of IC50 for Ko143 to IC50 for compound against GFP-tagged human BCRP expressed in MDCK2 cells by Hoechst 33342 accumulation assay. The class given is cell-based. To be noted: MDCK2 cells expressing GFP-tagged human BCRP, probe Hoechst 33342, read-out: Ratio IC50.

Data set [10] concerns the target T2, BCRP (ABCG2). As to the kind of experiment: Inhibition of GFP-tagged human BCRP expressed in MDCK2 cells pre-incubated for 30 mins followed by Hoechst 33342 addition and further incubated for 120 mins by Hoechst 33342 accumulation assay relative to XR9577. It is filed as cell-based, MDCK-II. The following applies: MDCK2 cells expressing GFP-tagged human BCRP, probe Hoechst 33342, read-out: Imax.

The target of data set [11] is T1, Broad substrate specificity ATP-binding cassette transporter ABCG2. As to the kind of experiment: Inhibition of human BCRP expressed in MDCK2 cells assessed as reversal of multidrug resistance by measuring increase in SN-38-induced cytotoxicity at 3 uM after 72 hrs by MTT assay. It is filed as cell-based. To be noted: mdck-ii. In outline: as §2

Sequence of ABCB1 (P-gp) (P08183 whole entry): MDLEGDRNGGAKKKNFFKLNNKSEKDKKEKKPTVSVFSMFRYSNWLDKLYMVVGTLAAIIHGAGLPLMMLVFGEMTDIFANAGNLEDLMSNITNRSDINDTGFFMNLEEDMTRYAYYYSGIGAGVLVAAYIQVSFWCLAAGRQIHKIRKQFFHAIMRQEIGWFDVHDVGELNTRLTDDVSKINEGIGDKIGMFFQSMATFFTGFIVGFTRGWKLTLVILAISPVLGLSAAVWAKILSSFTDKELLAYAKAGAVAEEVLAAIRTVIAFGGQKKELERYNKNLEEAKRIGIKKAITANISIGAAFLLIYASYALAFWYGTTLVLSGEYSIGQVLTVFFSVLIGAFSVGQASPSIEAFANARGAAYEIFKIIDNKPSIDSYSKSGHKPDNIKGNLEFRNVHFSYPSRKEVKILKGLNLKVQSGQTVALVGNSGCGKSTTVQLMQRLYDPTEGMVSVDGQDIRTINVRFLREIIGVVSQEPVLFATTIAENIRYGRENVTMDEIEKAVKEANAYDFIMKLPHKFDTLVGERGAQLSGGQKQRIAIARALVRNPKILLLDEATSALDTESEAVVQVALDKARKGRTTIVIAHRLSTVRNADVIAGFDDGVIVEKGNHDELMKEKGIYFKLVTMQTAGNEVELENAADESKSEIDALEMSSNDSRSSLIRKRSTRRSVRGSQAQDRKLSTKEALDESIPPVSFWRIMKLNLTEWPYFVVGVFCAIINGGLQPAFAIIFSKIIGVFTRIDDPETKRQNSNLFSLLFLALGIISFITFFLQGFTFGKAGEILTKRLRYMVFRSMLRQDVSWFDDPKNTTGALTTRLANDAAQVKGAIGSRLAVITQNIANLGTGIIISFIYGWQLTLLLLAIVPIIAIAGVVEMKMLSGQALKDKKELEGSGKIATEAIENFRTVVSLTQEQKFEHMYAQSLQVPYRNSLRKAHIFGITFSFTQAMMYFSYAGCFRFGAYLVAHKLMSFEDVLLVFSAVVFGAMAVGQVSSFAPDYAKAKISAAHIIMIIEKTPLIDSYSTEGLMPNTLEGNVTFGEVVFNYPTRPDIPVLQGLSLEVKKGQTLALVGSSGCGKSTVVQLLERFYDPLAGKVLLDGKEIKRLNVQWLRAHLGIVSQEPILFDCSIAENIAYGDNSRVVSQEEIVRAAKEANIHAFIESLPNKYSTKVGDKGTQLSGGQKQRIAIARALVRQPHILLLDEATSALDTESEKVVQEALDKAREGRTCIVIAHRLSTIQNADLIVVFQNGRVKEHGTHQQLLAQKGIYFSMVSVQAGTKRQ
Sequence of Multidrug resistance-associated protein 1 (P33527 whole entry): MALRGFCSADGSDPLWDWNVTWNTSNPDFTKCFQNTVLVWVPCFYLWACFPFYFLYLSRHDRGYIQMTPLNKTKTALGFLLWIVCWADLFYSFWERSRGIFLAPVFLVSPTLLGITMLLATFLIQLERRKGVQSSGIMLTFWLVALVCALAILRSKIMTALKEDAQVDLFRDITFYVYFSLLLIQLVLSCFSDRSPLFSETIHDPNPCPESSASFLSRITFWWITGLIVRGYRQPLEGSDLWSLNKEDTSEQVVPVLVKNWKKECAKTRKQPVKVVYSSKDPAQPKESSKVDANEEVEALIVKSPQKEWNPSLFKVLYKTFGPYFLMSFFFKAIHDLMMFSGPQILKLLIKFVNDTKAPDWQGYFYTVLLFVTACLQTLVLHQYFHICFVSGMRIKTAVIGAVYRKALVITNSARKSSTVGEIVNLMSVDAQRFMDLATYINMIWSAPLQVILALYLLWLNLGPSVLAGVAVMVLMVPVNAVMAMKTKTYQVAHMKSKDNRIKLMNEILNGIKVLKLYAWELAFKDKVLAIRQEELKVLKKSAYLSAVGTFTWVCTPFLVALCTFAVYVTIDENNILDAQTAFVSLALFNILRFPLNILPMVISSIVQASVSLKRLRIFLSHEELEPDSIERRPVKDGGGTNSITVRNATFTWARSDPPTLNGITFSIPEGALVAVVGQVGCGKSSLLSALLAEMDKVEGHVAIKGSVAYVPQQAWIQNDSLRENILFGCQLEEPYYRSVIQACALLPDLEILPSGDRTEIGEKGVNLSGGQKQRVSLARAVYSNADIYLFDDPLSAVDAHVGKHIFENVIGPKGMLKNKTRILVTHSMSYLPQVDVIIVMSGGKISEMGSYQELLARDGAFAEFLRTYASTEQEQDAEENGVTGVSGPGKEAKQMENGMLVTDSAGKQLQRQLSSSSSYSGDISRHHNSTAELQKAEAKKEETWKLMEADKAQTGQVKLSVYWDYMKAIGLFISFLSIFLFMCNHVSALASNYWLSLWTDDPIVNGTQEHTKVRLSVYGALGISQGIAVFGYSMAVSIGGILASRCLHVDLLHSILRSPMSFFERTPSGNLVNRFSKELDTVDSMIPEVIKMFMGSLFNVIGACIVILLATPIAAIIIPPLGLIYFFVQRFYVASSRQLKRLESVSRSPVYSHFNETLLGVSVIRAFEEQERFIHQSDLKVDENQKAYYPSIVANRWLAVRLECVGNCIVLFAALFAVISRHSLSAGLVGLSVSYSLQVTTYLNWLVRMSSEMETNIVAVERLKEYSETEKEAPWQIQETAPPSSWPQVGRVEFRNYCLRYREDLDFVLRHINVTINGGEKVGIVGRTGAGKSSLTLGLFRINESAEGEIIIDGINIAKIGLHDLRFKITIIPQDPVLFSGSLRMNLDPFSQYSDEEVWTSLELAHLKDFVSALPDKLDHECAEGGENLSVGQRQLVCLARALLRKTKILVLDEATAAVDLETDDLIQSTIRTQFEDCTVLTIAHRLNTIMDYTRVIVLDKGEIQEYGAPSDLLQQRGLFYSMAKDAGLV

On to `COc1ccc(C(=O)Nc2ccccc2-c2nnn(-c3ccc(C(F)(F)F)cc3)n2)cc1`, for which the GI50 (in general, the concentration giving 50% growth inhibition) at 72 h came out at 34.4 µM in data set [1] and 40.2 µM in [5]. Further, the “inhibition (INH)” value is “Active” in data set [2], “Not Active” in [3] and “Active” in [11]. The inhibition (in general, the change of the read-out against control, counted positive when it falls) at 1 h, 10 µM on ABCB1 (P-gp) was < 25%. The Ratio in [4] is 500. In addition, the IC50 (in general, the concentration that inhibits the measured activity by half) in data set [6] is 0.073 µM. Besides, the solubility (commonly the concentration that dissolves in the medium under given conditions) in data set [7] was > 10 mM; in data set [8] it was “Insoluble”. In addition, the selectivity ratio at BCRP (ABCG2) [9] was 2. Moreover, the Emax at 2 h at BCRP (ABCG2) [10] was determined as 102%.
Turning to `CCCc1ccc(-n2nnc(-c3ccccc3NC(=O)c3ccc(OC)cc3)n2)cc1`, the GI50 at 72 h stood at 63.2 µM in data set [1] and 61.8 µM in data set [5]. For the same compound, the “inhibition (INH)” value in data set [3] is on record as “Not Active”. For the same compound, the inhibition at 1 h, 10 µM on ABCB1 (P-gp) was < 25%. The Ratio in data set [4] is recorded as 1000. Also, in [6], the IC50 amounted to 0.0642 µM. The solubility in data set [7] was > 10 mM; in [8] it was “Insoluble”. Also, the selectivity ratio at BCRP (ABCG2) [9] amounted to 2. For the same compound, the Emax at 2 h at BCRP (ABCG2) [10] stood at 88%.
Consider `CCCc1ccc(C(=O)Nc2ccccc2-c2nnn(-c3ccc(OC)cc3)n2)cc1`, for which the GI50 at 72 h in [1] amounted to 77.6 µM; in data set [5], 60.9 µM. In addition, in data set [3], the “inhibition (INH)” value is recorded as “Not Active”. For the same compound, at ABCB1 (P-gp), the inhibition at 1 h, 10 µM is < 25%. Further, the Ratio in data set [4] came out at 1000. This compound also had an IC50 in [6] of 0.0794 µM. Further, the solubility in data set [7] is > 10 mM; in [8] it was “Insoluble”. The selectivity ratio on BCRP (ABCG2) [9] is 2. The Emax at 2 h at BCRP (ABCG2) [10] was 91%.
